Test results from ChEMBL document CHEMBL1122980, “Stereoselective metabolism of conformational analogues of warfarin by beta-naphthoflavone-inducible cytochrome P-450” (J Med Chem, 1985).

Species: Rattus norvegicus
Experiment: Rate of metabolism in liver microsomes (BNF treated rats)
Format: ADME
Method in brief: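 Liver microsomes pooled from three male Sprague–Dawley rats (140–170 g) given BNF ip (80 mg/kg in corn oil) daily for 3 days, taken on day 4. Microsomal protein 2 mg/mL. Substrate added after 2-min equilibration, 200 μg/mL in acetone, or warfarin also in pH 7.4 phosphate buffer. Incubated 20 min at 37 °C, triplicate. Hydroxy metabolites quantified by GC/MS against deuterated internal standards. Rates given per nmol P-450 per min, mean ±SD.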

Row | Structure (SMILES) | RPF | Metabolism rate
1 | COc1c([C@H](CC(C)=O)c2ccccc2)c(=O)oc2ccc(O)cc12 | 11.5 pM nM-1 | 
2 | COc1c([C@H](CC(C)=O)c2ccc(O)cc2)c(=O)oc2ccccc12 | 85.3 pM nM-1 | 
3 | CC(=O)C[C@@H](c1ccc(O)cc1)c1c(O)c2ccccc2oc1=O |  | 13.7 pmol/min/nmol P-450
4 | CO[C@]1(C)C[C@H](c2ccccc2)c2c(c3cccc(O)c3oc2=O)O1 | 14.9 pM nM-1 | 
5 | CO[C@]1(C)C[C@H](c2ccc(O)cc2)c2c(c3ccccc3oc2=O)O1 | 52 pM nM-1 | 
6 | CO[C@]1(C)C[C@H](c2ccccc2)c2c(c3ccc(O)cc3oc2=O)O1 | 12.8 pM nM-1 | 
7 | COC1(C)C[C@H](c2ccccc2)c2c(c3ccc(O)cc3oc2=O)O1 (some centres undefined) | 19.3 pM nM-1 | 
8 | COC1(C)C[C@H](c2ccc(O)cc2)c2c(c3ccccc3oc2=O)O1 (some centres undefined) | 76.2 pM nM-1 | 
9 | COC1(C)C[C@@H](c2ccccc2)c2c(c3ccc(O)cc3oc2=O)O1 (some centres undefined) | 13.9 pM nM-1 | 
10 | COc1c([C@@H](CC(C)=O)c2ccccc2)c(=O)oc2cc(O)ccc12 | 31.2 pM nM-1 | 
11 | CO[C@@]1(C)C[C@@H](c2ccccc2)c2c(c3cccc(O)c3oc2=O)O1 | 34.6 pM nM-1 | 
12 | CC(=O)C[C@H](c1ccc(O)cc1)c1c(O)c2ccccc2oc1=O |  | 22.4 pmol/min/nmol P-450
13 | CO[C@]1(C)C[C@@H](c2ccccc2)c2c(c3cc(O)ccc3oc2=O)O1 | 24.1 pM nM-1 | 
14 | COc1c([C@@H](CC(C)=O)c2ccc(O)cc2)c(=O)oc2ccccc12 | 47.8 pM nM-1 | 
15 | CO[C@]1(C)C[C@@H](c2ccc(O)cc2)c2c(c3ccccc3oc2=O)O1 | 73.5 pM nM-1 | 
16 | COC1(C)C[C@H](c2ccccc2)c2c(c3cc(O)ccc3oc2=O)O1 (some centres undefined) | 20.3 pM nM-1 | 
17 | COc1c([C@@H](CC(C)=O)c2ccccc2)c(=O)oc2ccc(O)cc12 | 19.1 pM nM-1 | 
18 | CC(=O)C[C@@H](c1ccccc1)c1c(O)c2ccc(O)cc2oc1=O | 195 pmol/min/nmol | 216.8 pmol/min/nmol P-450
19 | CC(=O)C[C@@H](c1ccccc1)c1c(O)c2cc(O)ccc2oc1=O | 37.1 pmol/min/nmol | 41.2 pmol/min/nmol P-450
20 | CO[C@@]1(C)C[C@H](c2ccccc2)c2c(c3cccc(O)c3oc2=O)O1 | 15.1 pM nM-1 | 
21 | CC(=O)C[C@H](c1ccccc1)c1c(O)c2cc(O)ccc2oc1=O | 102 pmol/min/nmol | 113.7 pmol/min/nmol P-450
22 | COC1(C)C[C@@H](c2ccc(O)cc2)c2c(c3ccccc3oc2=O)O1 (some centres undefined) | 64.8 pM nM-1 | 
23 | CO[C@]1(C)C[C@@H](c2ccccc2)c2c(c3ccc(O)cc3oc2=O)O1 | 14.9 pM nM-1 | 
24 | CO[C@]1(C)C[C@@H](c2ccccc2)c2c(c3cccc(O)c3oc2=O)O1 | 42.8 pM nM-1 | 
25 | COc1c([C@H](CC(C)=O)c2ccccc2)c(=O)oc2cc(O)ccc12 | 8.3 pM nM-1 | 
26 | COC1(C)C[C@@H](c2ccccc2)c2c(c3cc(O)ccc3oc2=O)O1 (some centres undefined) | 14.8 pM nM-1 | 
